Source: PubChem BioAssay
Sampled rows, rich in hits. Any-hit rate of the full collection: about 1%.
eIF2B yeast act: modulators of yeast eIF2B activity | S. cerevisiae eIF2B-epsilon R284H, GCN4-lacZ luminescence | inhibition, % at 25 µM (by protocol) | 27,000 tested, 0.91% active;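 active means mutant luminescence inhibited past about 50% while wild type luminescence and mutant growth stay under set limits, limit read from the data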
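material = yeast eIF2B-epsilon R284H mutant carrying GCN4–beta-galactosidase fusion | schedule = 16 h growth with compound at 30 °C, 90 min Beta-Glo step | measured by = luminescence and A595 | compound dosing = one concentration, 25 µM, 0.25% DMSO | read-out basis = % inhibition of reporter signal and growth versus controls | buffer or medium = YPD medium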
Yeast growth tox: Compounds toxic to wild-type S. cerevisiae growth; A595 turbidity, 16 h; growth inhibition, % at 25 µM (by protocol); 30,000 tested, 0.3% active;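 active means mutant and wild-type yeast strains alike exhibit over 30% growth inhibition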;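 further: 0% = untreated cell controls and 100% = YPD media blanks without cells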
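Test system: Wild-type and eIF2Bepsilon-R284H mutant S. cerevisiae, screened separately | Dosing: Single 25 µM compound dose in 0.2% DMSO | Schedule: 16 h compound exposure during growth at 30 °C | Detection: A595 turbidity | Evaluation: Growth inhibition (%) versus cell controls and blanks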
An asterisk follows results filed as active; · = no result shown.

SMILES	eIF2B yeast act	Yeast growth tox
CCN(C(=O)COC(=O)c1[nH]c(C)c(C(C)=O)c1C)C1CCS(=O)(=O)C1 (stereo not given)	-3	-4
O=C(Nc1nc2ccc(Cl)cc2s1)C1CCCO1 (stereo not given)	·	30*
CCOC(=O)C1CCN(c2ncnc3c2oc2ccc(Cl)cc23)CC1	-11	9
O=C(NCc1ccc2c(c1)OCO2)c1cccc(S(=O)(=O)N2CCCCC2)c1	38	14
O=C(O)c1c[nH]c2ccc(S(=O)(=O)N3CCN(c4ccc(F)cc4)CC3)cc2c1=O	10	18
CCCOC(=O)c1ccc(Oc2cn[nH]c2-c2ccc(OC)cc2O)cc1	29	60*
Cc1ccc(CSc2nnc(-c3cccnc3)n2N)cc1	·	28
Cc1ccc(-c2cc(-c3cccc(F)c3)n[nH]2)c(O)c1	·	30*
Cc1ccc(SC/C(O)=C(\C#N)c2nc3ccccc3n2C)cc1	12	-18
COC(=O)c1cc(NC(=O)CCc2c(C)nc3ncnn3c2C)cc(C(=O)OC)c1	11	-23
c1ccc2sc(NC3=NCN(C4CCCCCC4)CN3)nc2c1	27	9
CCCCNC(=O)CN1C(=O)C(CC)Oc2ccc(Cl)cc21 (stereo not given)	28	-1
COc1ccc(CNc2cc(C)nc3ncnn23)c(OC)c1	17	8
Cc1ccc(C)c(N(C)S(=O)(=O)c2cccc3nsnc23)c1	3	0
Nc1ccc2c(c1)C(=O)C(=O)c1ccccc1-2	·	38*
Cc1cc2c(cc1C)CSC(c1ccccc1O)SC2	·	81*
Cc1cccc(C(=O)NC2CC3CCCC(C2)N3S(=O)(=O)c2ccccc2)c1 (stereo not given)	5	2
Cc1ccccc1C(=O)Nc1ccc2c(c1)OCO2	35	2
CN1C(=O)NC2(O)C(=O)c3ccccc3C12O (stereo not given)	·	8
CCN1CCN(S(=O)(=O)c2cccc3nsnc23)CC1	13	10
CCOC(=O)c1c(NC(=O)CN(C)C)sc(C(=O)N(CC)CC)c1C	23	-8
CCOC(=O)COc1ccc(S(=O)(=O)N2CCN(C(=O)OCC)CC2)cc1	11	9
Oc1ccc(Br)cc1-c1cc(-c2ccccc2)n[nH]1	28	80*
COC(=O)c1ccc(C(=O)OC)c(NC(=O)CSc2nc(-c3ccco3)cc(C(F)(F)F)n2)c1	18	0
COc1ccccc1NC(=O)CN(c1ccc(C)cc1)S(=O)(=O)c1c(C)n[nH]c1C	19	21
SMILES	eIF2B yeast act	Yeast growth tox
Cc1ccc(-c2cc(-c3ccccc3Cl)[nH]n2)c(O)c1	30	64*
O=C(c1ccc(Cl)cc1)N1CCN(c2ccc(F)cc2)CC1	42	59*
O=C(CNS(=O)(=O)c1ccc(Br)cc1)N1CCN(c2ccc(F)cc2)CC1	1	-6
O=C(Nc1ccc2c(c1)OCO2)c1noc2c1CCCCC2	11	2
Cc1ccc(O)c(-c2cc(-c3ccccc3F)[nH]n2)c1	·	-5
Cc1noc(C)c1C(=O)Nc1ccc2c(c1)CCC2	65*	·
O=C(O)CSc1nnc(C2CC2)n1-c1ccccc1	24	-6
CN1CCN(C2=Cc3ccccc3Sc3cc(F)c(F)cc32)CC1	75	94*
CCNC(=O)c1ccccc1-c1nc(-c2ccccc2Cl)no1	12	10
CCOC(=O)CC(=O)CSc1nc(C)cc(-c2cccnc2)c1C#N	55*	-8
Cc1cc(C)c(NC(=O)CSc2nnc(Cc3cccn3C)n2-c2ccc(F)cc2)c(C)c1	60*	3
COC(=O)c1cn(CCOc2ccccc2)c2ccccc12	61*	11
Cc1ccc(CNC(=O)CNS(=O)(=O)c2cccc3nsnc23)cc1	20	26
O=C(NCc1ccncc1)c1ccc(Cl)c(S(=O)(=O)N2CCOCC2)c1	19	·
Cc1ccc2c(CN3CCN(Cc4ccc5c(c4)OCO5)CC3)cc(=O)oc2c1C	15	4
CSCCC(NC(=O)C1CCC(C)CC1)C(=O)O (stereo not given)	19	10
CCC(C)Oc1cccc(OCCCCN2C(=O)NC(C)(C)C2=O)c1 (stereo not given)	51*	-12
O=C(CSc1nc2ccccc2[nH]1)N1CCN(S(=O)(=O)c2ccc(Cl)cc2)CC1	·	8
COC(=O)c1ccc(NS(=O)(=O)N(C)C)cc1	60*	-7
COC(=O)C1(Cc2ccccc2)NC(c2ccccc2C)C2C(=O)N(c3ccc4c(c3)OCO4)C(=O)C21 (stereo not given)	22	-18
CC1(C)CC(=O)c2cc(OCC(=O)NCCCN3CCN(c4ccccc4F)CC3)ccc2O1	52*	-17
Cc1ccc2c(c1)NCC(C(=O)NC1CCCCC1)O2 (stereo not given)	7	25
O=c1c(Cl)c(N2CCCCC2)cnn1-c1nc2ccccc2[nH]1	73*	-4
c1ccc(N(c2ccccc2)c2nc(-n3ccnc3)nc(-n3ccnc3)n2)cc1	95	101*
CCc1ccc(Oc2cc(C)nc(N)n2)cc1	21	14
O=[N+]([O-])c1cc(S(=O)(=O)Nc2ccccc2)ccc1-n1nnc2ccccc21	14	2
COc1ccc(OC)c(S(=O)(=O)N(C)CC(=O)N2CCN(c3ccccc3F)CC2)c1	23	·
CCOC(=O)C1=C(CSc2nc3c(cc2C#N)CN(C)CC3)OC(N)=C(C#N)C1c1ccccc1 (stereo not given)	18	-6
Cc1cc(N2CCN(C(=O)c3ccco3)CC2)n2ncc(-c3ccccc3)c2n1	92	94*
COC(=O)Nc1nnc(Cc2ccc(Cl)cc2)s1	19	13
